Measurements from different studies.
Compare with care: the assays were run in different laboratories.
Target: Serine/threonine-protein kinase 16 (STK16, Homo sapiens, UniProt O75716)

With `O=C(Nc1cnn(-c2csc(C(=O)NC3COC3)c2)c1)Nc1c(F)cccc1Cl` the remaining activity was 107% (enzyme activity; inhibitor; 5 µM).
For `CN(C(=O)c1ccccc1)c1cc(N(C)c2ccc3c(c2)CCc2ccc(C(=O)NCCN4CCOCC4)cc2C3=O)ccc1F`, the remaining binding was 93% (cell-free assay; competition with immobilised ligand; 1 µM).
`FC(F)(F)Oc1cccc(-c2cnc3ccc(-c4ccncc4)nn23)c1` has an activity vs control of 118% (enzyme activity; inhibitor; radiometric; 5 µM).
For `COc1cc(Nc2cnc(C#N)c(O[C@H](C)CN(C)C)n2)ncc1-c1cnn(C)c1`, the remaining activity was 91% (enzyme activity; inhibitor; radiometric; 1 µM).
The remaining binding of `Nc1cnc(N2CCc3cc(S(=O)(=O)Nc4c(F)cc(Cl)cc4F)cc(N4CCCC4=O)c32)nc1` is reported as 100% (cell-free assay; competition with immobilised ligand; 1 µM).
For `COc1cc(-c2cc(-c3ccc(N4CCNCC4)cc3)cnc2C)cc(OC)c1OC`, the inhibition was 8% (enzyme activity; inhibitor; 1 µM).
`CCS(=O)(=O)c1cc2cc(C[C@@](O)(CC(C)(C)c3ccc(F)cc3C(N)=O)C(F)(F)F)[nH]c2cn1` gave a remaining binding of 91% (cell-free assay; competition with immobilised ligand; 1 µM).
`CC(C)(O)[C@H]1CC[C@H](Nc2ccc3ncc(-c4cccc(C(F)(F)F)c4)n3n2)CC1` gave a remaining activity of 78.7% (enzyme activity; inhibitor; 1 µM).
For `C[C@@H]1CCN(C(=O)CC#N)C[C@@H]1N(C)c1ncnc2[nH]ccc12`, the remaining signal was 94.7% (cell-free assay; inhibitor; 0.5 µM).
For `O=C(O)c1cc(-c2ccc(C3CCNCC3)cc2)c2ccc(-c3ccc(C(F)(F)F)cc3)cc2c1`, the remaining binding was 100% (cell-free assay; competition with immobilised ligand; 1 µM).
`COc1cc(/C=C/C(=O)CC(=O)/C=C/c2ccc(O)c(OC)c2)ccc1O` has an activity vs control of 91% (enzyme activity; inhibitor; 1 µM).
For `Cn1cnc(Br)c1C1=CN(c2ncnc3[nH]cnc23)CCS1`, the inhibition was 67.8% (enzyme activity; inhibitor; radiometric; 2 µM).
`CS(=O)(=O)N1CCCC(NC(=O)[C@H](CCC2CCCCC2)NC(=O)c2ccc(CNc3ncnc4c3nnn4-c3ccccc3)cc2)C1` (stereo partly shown) has a remaining binding of 100% (cell-free assay; competition with immobilised ligand; 0.1 µM).
For `O=C1Nc2ccc(Cl)cc2C1=Cc1cc(Cl)c(O)c(Cl)c1`, the remaining signal was 90.2% (cell-free assay; 0.5 µM).
`Cn1cncc1C1=CN(c2ncnc3[nH]cnc23)CCS1` gave an inhibition of 49.5% (enzyme activity; inhibitor; radiometric; 2 µM).
The remaining signal of `C#Cc1cccc(Nc2ncnc3cc(OCCOC)c(OCCOC)cc23)c1` is reported as 98% (cell-free assay; 0.5 µM).
The remaining signal of `Nc1ncnc2occ(-c3ccc(NC(=O)Nc4cc(C(F)(F)F)ccc4F)cc3)c12` is reported as 84% (cell-free assay; inhibitor; 20 µM).
The remaining signal of `Oc1cccc(-c2nc(N3CCOCC3)c3oc4ncccc4c3n2)c1` is reported as 91.7% (cell-free assay; 0.5 µM).
`COc1cc(Cl)c(C(=O)N[C@@H](CN[C@H]2CC[C@@H](N)CC2)Cc2ccc(C#N)cc2)cc1-c1ccc(CN[C@H](C)c2ccc(C)cc2)o1` gave a remaining activity of 95% (enzyme activity; inhibitor; 1 µM).
